According to ChEMBL document CHEMBL1123214, “(o- and p-Nitrobenzyloxycarbonyl)-5-fluorouracil derivatives as potential conjugated bioreductive alkylating agents” (1986):

Key:
Type in all cases: functional
[1] = test system: Mus musculus; experiment: Compound was tested for the effect on the survival time of the mice bearing P388 leukemia at dose 100 mg/kg; ratio of survival time of treated and control
Method in brief: (§1)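 Ascites cells were taken from donor CDF₁ mice with 7-day growths, spun, diluted 10-fold in isotonic saline and set to 10⁷ cells/mL. About 10⁶ cells were given ip per mouse. Drug was homogenized in 20% aqueous Tween 80, made up in saline, and given ip once daily for 6 days from 24 h after implant. Vehicle controls were included. Read-out was survival time, as T/C × 100, with % weight change as toxicity.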

[2] = test system: Mus musculus; experiment: Compound was tested for the effect on the survival time of the mice bearing P388 leukemia at dose 20 mg/kg; ratio of survival time of treated and control; method in brief: as §1
[3] = test system: Mus musculus; experiment: Compound was tested for the effect on the survival time of the mice bearing P388 leukemia at dose 60 mg/kg; ratio of survival time of treated and control; method in brief: as §1
[4] = test system: Mus musculus; experiment: Compound was tested for the effect on the survival time of the mice bearing Sarcoma 180 ascites at dose of 40 mg/kg; ratio of survival time of treated and control; method in brief: as §1
[5] = test system: Mus musculus; experiment: Compound was tested for the effect on the survival time of the mice bearing P388 leukemia at dose 80 mg/kg; ratio of survival time of treated and control; method in brief: as §1
[6] = test system: Mus musculus; experiment: Compound was tested for the effect on the survival time of the mice bearing Sarcoma 180 ascites at dose of 10 mg/kg; method in brief: as §1
[7] = test system: Mus musculus; experiment: Compound was tested for the effect on the survival time of the mice bearing P388 leukemia at dose 20 mg/kg; method in brief: as §1
[8] = test system: Mus musculus; experiment: Compound was tested for the effect on the survival time of the mice bearing Sarcoma 180 ascites at dose of 20 mg/kg; method in brief: as §1
[9] = test system: Mus musculus; experiment: Compound was tested for the effect on the survival time of the mice bearing P388 leukemia at dose 60 mg/kg; method in brief: as §1
[10] = test system: Mus musculus; experiment: Compound was tested for the effect on the survival time of the mice bearing Sarcoma 180 ascites at dose of 10 mg/kg; ratio of survival time of treated and control; method in brief: as §1
[11] = test system: Mus musculus; experiment: Compound was tested for the effect on the survival time of the mice bearing P388 leukemia at dose 100 mg/kg; method in brief: as §1
[12] = test system: Mus musculus; experiment: Compound was tested for the effect on the survival time of the mice bearing P388 leukemia at dose 200 mg/kg; ratio of survival time of treated and control; method in brief: as §1
[13] = test system: Mus musculus; experiment: Compound was tested for the effect on the survival time of the mice bearing Sarcoma 180 ascites at dose of 20 mg/kg; ratio of survival time of treated and control; method in brief: as §1
[14] = test system: Mus musculus; experiment: Compound was tested for the effect on the survival time of the mice bearing P388 leukemia at dose 40 mg/kg; method in brief: as §1
[15] = test system: Mus musculus; experiment: Compound was tested for the effect on the survival time of the mice bearing P388 leukemia at dose 200 mg/kg; method in brief: as §1
[16] = test system: Mus musculus; experiment: Compound was tested for the effect on the survival time of the mice bearing P388 leukemia at dose 80 mg/kg; method in brief: as §1
[17] = test system: Mus musculus; experiment: Compound was tested for the effect on the survival time of the mice bearing P388 leukemia at dose 40 mg/kg; ratio of survival time of treated and control; method in brief: as §1
[18] = test system: Mus musculus; experiment: Compound was tested for the effect on the survival time of the mice bearing Sarcoma 180 ascites at dose of 40 mg/kg; method in brief: as §1
[19] = test system: Mus musculus; experiment: Compound was tested for the effect on the survival time of the mice bearing P388 leukemia at dose 50 mg/kg; method in brief: as §1
[20] = test system: Mus musculus; experiment: Compound was tested for the effect on the survival time of the mice bearing P388 leukemia at dose 25 mg/kg; ratio of survival time of treated and control; method in brief: as §1
[21] = test system: Mus musculus; experiment: Compound was tested for the effect on the survival time of the mice bearing P388 leukemia at dose 25 mg/kg; method in brief: as §1
[22] = test system: Mus musculus; experiment: Compound was tested for the effect on the survival time of the mice bearing P388 leukemia at dose 50 mg/kg; ratio of survival time of treated and control; method in brief: as §1

Row | Structure (SMILES) | T/C [1] | T/C [3] | Change in weight [9] | Change in weight [11] | Change in weight [19] | T/C [20] | Change in weight [21] | T/C [22] | also measured
1 | O=C(Cc1ccc([N+](=O)[O-])cc1)On1c(=O)[nH]cc(F)c1=O | 158 | 196 | -2.9% | -11.6% | – | – | – | – | T/C [2]: 165; T/C [4]: 332; T/C [5]: 212; Change in weight [6]: 9.6%; Change in weight [7]: 5.6%; Change in weight [8]: 2.7%; T/C [10]: 159; T/C [12]: 64; T/C [13]: 124; Change in weight [14]: 0%; Change in weight [15]: -10.7%; Change in weight [16]: -5.8%; T/C [17]: 190; Change in weight [18]: -7.6%
2 | O=c1c(F)cn(Cc2ccccc2[N+](=O)[O-])c(=O)n1Cc1ccccc1[N+](=O)[O-] | 86 | – | – | 22.4% | 15% | 90 | 17.8% | 88 | –
3 | O=c1c(F)cn(C2CCCO2)c(=O)n1Cc1ccccc1[N+](=O)[O-] (stereo not drawn) | 96 | – | – | 13.7% | 7.8% | 90 | 10.3% | 96 | –
4 | O=c1[nH]c(=O)n(Cc2ccccc2[N+](=O)[O-])cc1F | 88 | – | – | 20.8% | 10% | 90 | 13.3% | 92 | –
5 | O=C(Cc1ccc([N+](=O)[O-])cc1)On1cc(F)c(=O)n(OC(=O)Cc2ccc([N+](=O)[O-])cc2)c1=O | – | 149 | -5.5% | – | – | – | – | – | T/C [5]: 158; Change in weight [14]: -2.7%; Change in weight [16]: -7.4%; T/C [17]: 136
6 | O=c1[nH]cc(F)c(=O)[nH]1 [FLUOROURACIL] | – | – | – | – | – | – | – | – | T/C [2]: 185; Change in weight [7]: -12.5%; Change in weight [8]: -3.4%; T/C [13]: 277
7 | O=c1[nH]c(=O)n(C2CCCO2)cc1F (stereo not drawn) [TEGAFUR] | – | 100 | 12.2% | – | – | – | – | – | –
